WT yeast gro inh = growth inhibition of WT yeast, mitochondrial fusion screen; mitochondrial fusion phenotypic screen, WT strain; AID 1362; 190,000 tested, 2.1% active; inhibition, % at 10 µM; in the data active means inhibition above about 58%; tested in S. cerevisiae
CHOP inh = blocks CHOP induction under ER stress. CHO-K1 CHOP-promoter luciferase, tunicamycin-induced, 15-18 h. inhibition, % at 10 µM. 220,000 tested, 3.8% active;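 active means compounds that reduced the stress-induced luciferase reporter signal by more than about 70% of percent inhibition, limit read from the data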
MPTP block = blocks calcium-induced mitochondrial swelling | isolated mouse mitochondria, Ca2+ swelling absorbance, 30 min | inhibition, % at 10 µM | 360,000 tested, 1.4% active | AID 602449;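 active means inhibition of 50% or more, scaled per plate between neutral and stimulator controls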
Tb MetRS inh = Trypanosoma brucei MetRS inhibition; purified T. brucei MetRS, ATP depletion, Kinase-Glo luminescence; inhibition, % at 11.9 µM; AID 624268; 360,000 tested, 0.4% active;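 active means inhibition above a per-plate cutoff of the control wells' mean inhibition plus 3 SD, cut at about 5.5% in these data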
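Material: parasite MetRS enzyme / Replication: singlicate, one well per compound / Signal: luminescence of leftover ATP / Schedule: 2 h aminoacylation at 25 °C after 15 min preincubation / Medium: HEPES-MgCl2-KCl buffer plus DTT, spermine, BSA, pyrophosphatase / Doses: 11.9 µM single point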
EBV gp42 block = inhibitors of Epstein-Barr virus glycoprotein 42. Q1HVG2. Fluorescence polarization binding assay, mP read-out. inhibition, % (tested at 21.74 µM). 220,000 tested, 0.42% active. AID 1085; in the data active means inhibition above about 50%
Target sequence (Q1HVG2 whole entry, looked up): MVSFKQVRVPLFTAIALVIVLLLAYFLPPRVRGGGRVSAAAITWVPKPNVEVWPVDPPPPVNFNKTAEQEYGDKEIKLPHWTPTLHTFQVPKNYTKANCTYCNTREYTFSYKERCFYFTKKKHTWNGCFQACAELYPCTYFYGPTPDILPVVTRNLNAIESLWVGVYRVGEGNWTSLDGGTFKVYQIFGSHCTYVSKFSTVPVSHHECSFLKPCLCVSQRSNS
GRIN3A LBD mod = NR3A (human) ligand-binding domain modulation; NR3A LBD differential scanning fluorimetry, Tm shift; 0% = protein alone, 100% = glycine-bound protein; Tm shift relative to glycine control, % at 25 µM; 340,000 tested, 2.5% active; AID 1259313;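 active means melting temperature shift of at least 10% of the positive control shift, at one fixed dose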
Each line names hits and unclear results; the compound was inactive in the other large screens. A selection: hits, their analogues and other compounds. The true share with any hit is near 6.4%.

COc1cc([N+](=O)[O-])ccc1-c1ccc(/C=N/NC(=O)c2ccccc2O)o1	EBV gp42 block 66.7 (no result: WT yeast gro inh, MPTP block, Tb MetRS inh, GRIN3A LBD mod)
Cc1ccc(Cn2nnc3c(=O)[nH]c(C4CCN(S(=O)(=O)c5ccc(F)cc5)CC4)nc32)cc1	CHOP inh 84
Cc1cc(C)nc(NC(=NCCc2c[nH]c3ccccc23)NC(=O)Nc2ccc(Cl)c(Cl)c2)n1	GRIN3A LBD mod 27.4
CC(C)C[C@H](NC(=O)C1(c2ccccc2)CCN(C(=O)[C@H]2CSCN2C(=O)OC(C)(C)C)CC1)C(=O)O	GRIN3A LBD mod 14
O=C(NN1C(=O)C2C(c3ccccc3)C=CC(c3ccccc3)C2C1=O)c1cccc(Br)c1 (configuration not stated)	GRIN3A LBD mod 20
Nc1c(-c2ccccc2)c(CSc2nc3ccccc3[nH]2)nn1-c1ccc(Cl)cc1	WT yeast gro inh 71.8
Cc1cn2c(N)c(/C=C3\C=Nc4ccccc43)c(=O)nc2s1	GRIN3A LBD mod 16 (no result: WT yeast gro inh)
O=C(COC(=O)C1CSC2(c3ccc(F)cc3)CCC(=O)N12)NC(=O)NC1CCCC1 (configuration not stated)	CHOP inh 72.9
O=S(=O)(c1ccc(Cl)c(Cl)c1)N1CCc2nc3ccccc3n2CC1	none
CSc1ccccc1NC(=O)CN(C)C(=O)C1CCN(C(=O)Nc2ccccc2)CC1	none (no result: WT yeast gro inh, CHOP inh, EBV gp42 block)
O=C(N=Nc1c(O)[nH]c2ccc([N+](=O)[O-])cc12)c1ccccc1[N+](=O)[O-]	none (no result: WT yeast gro inh)
CCOC(=O)CNc1nc(Cl)nc(Nc2ccc(Cl)cc2)n1	none (no result: WT yeast gro inh)
O=C(Cn1cccn1)N1CCCC(N2CCN(Cc3ccc4c(c3)OCO4)CC2)C1 (configuration not stated)	none (no result: WT yeast gro inh, CHOP inh, EBV gp42 block)
Cc1ccc(OCC(=O)N/N=C/C=C/c2ccco2)cc1	none
CC(C)[C@H](NC(=O)c1ccco1)C(=O)OCC(=O)c1ccc2c(c1)NC(=O)CO2	GRIN3A LBD mod 11
Cc1ccc(NC(=O)COc2ccc(/C(N)=N/O)cc2)cc1C	GRIN3A LBD mod 14
CCCCCCCCOC(=O)c1nc(Cl)c(Cl)c(N)c1Cl	WT yeast gro inh 69
CC1=NN(c2ccc(Cl)c(C(=O)O)c2)C(=O)/C1=C\c1ccc(-c2ccc(C(=O)O)cc2)o1	none
CCCC(=O)Nc1cc(S(=O)(=O)N2CCOCC2)ccc1N1CCCCC1	none (no result: WT yeast gro inh, CHOP inh, EBV gp42 block)
COc1ccc(NC(=O)CSc2n[nH]c(-c3ccco3)n2)cc1	none
Cc1ccccc1NC(=O)Cc1nc(COC(=O)c2ccc([N+](=O)[O-])cc2)cs1	none (no result: WT yeast gro inh, CHOP inh, EBV gp42 block)
CCNC(=S)Nc1ccc(Cl)cc1Cl	none
Cc1nc(NCCc2ccc(S(N)(=O)=O)cc2)c2c(C)c(C)sc2n1	none
CCCCn1c(O)c(N=Nc2ccccn2)c2ccccc21	WT yeast gro inh 68
FC(F)(F)c1cc(-c2ccc3c(c2)OCO3)nc(NCc2ccco2)n1	none
O=C(CN1C(=O)CSc2ccc(S(=O)(=O)N3CCOCC3)cc21)NCc1ccc(F)cc1	none (no result: WT yeast gro inh, CHOP inh, EBV gp42 block)
O=C(Nc1nc2cc(Cl)ccc2s1)C1CCCN(S(=O)(=O)c2cccc3cccnc23)C1 (configuration not stated)	CHOP inh 74.8
O=c1ccn([C@@H]2O[C@H](CNCc3ccc(-n4cccn4)cc3)[C@@H](O)[C@H]2O)c(=O)[nH]1	none (no result: WT yeast gro inh, CHOP inh, EBV gp42 block)
Cc1ccc([C@@H]2CC=C(C(=O)O)[C@H](c3cccc(Cl)c3)N2S(=O)(=O)c2ccccc2C)cc1	none (no result: WT yeast gro inh, CHOP inh, EBV gp42 block)
COC(=O)C(C(=O)OC)[C@@H]1C=C[C@H](C[N+](=O)[O-])N(C(C)=O)C1	none (no result: WT yeast gro inh, CHOP inh, EBV gp42 block)
C/C(=N\NC(=O)c1ccccc1F)c1ccc2c(c1)Nc1ccccc1S2	none
O=S(=O)(c1ccc(Cl)cc1)N1CCN(C(=S)NCC2CCCO2)CC1 (configuration not stated)	GRIN3A LBD mod 11 (no result: WT yeast gro inh, CHOP inh, EBV gp42 block)
O=C1N2CCCc3cccc(c32)C12Nc1ccccc1S2 (configuration not stated)	none
O=C(CO/N=C/c1ccc(Cl)cc1Cl)NNC(=O)c1cccc(Cl)c1	CHOP inh 73.9 (no result: WT yeast gro inh)
C=CCn1c(=O)c2c3c(sc2n2c(Nc4ccc(C(=O)OCC)cc4)nnc12)CCCC3	CHOP inh 88
NC(=S)NNC(=O)/C(=C/c1ccc(Br)cc1)NC(=O)c1ccccc1	GRIN3A LBD mod 13
CCCN(CCC)c1nc2ccccc2n2c(C)nnc12	CHOP inh 83
O=C(NCC1COc2ccccc2O1)c1ccc(Cl)c(S(=O)(=O)N2CCCC2)c1 (configuration not stated)	none (no result: WT yeast gro inh, CHOP inh, EBV gp42 block)
O=C1CSC(c2ccccc2Br)N1c1ccc(Cl)cn1 (configuration not stated)	WT yeast gro inh 67
O=C(NCc1ccc(F)cc1)c1cc(C2CCCN(C(=O)C3CCCCC3)C2)on1 (configuration not stated)	none (no result: WT yeast gro inh, CHOP inh, EBV gp42 block, GRIN3A LBD mod)
Cc1ccc(C2=NN(C(=O)CNCCO)C(c3cccs3)C2)cc1 (configuration not stated)	none (no result: WT yeast gro inh, CHOP inh, EBV gp42 block)
COc1ccc2nc(NC(=O)CN(c3ccc(C)cc3)S(=O)(=O)c3c(C)nn(C)c3C)sc2c1	WT yeast gro inh 69.4
CCn1c(C)c(C(C)=O)c(N2CCN(c3cccc(Cl)c3)CC2)nc1=S	none
Cc1ccc(C(=O)C2=C(O)C(=O)N(Cc3cccnc3)C2c2ccc(OC(C)C)cc2)o1 (configuration not stated)	none (no result: WT yeast gro inh, CHOP inh, EBV gp42 block)
CCNC(=O)/C(=C\c1ccc2c(c1)OCO2)NC(=O)c1ccc(Br)cc1	none
COc1ccc(C2=CC(c3ccc(F)cc3)n3nnnc3N2)cc1 (configuration not stated)	none
Cc1nn(-c2ccccc2)c2sc(C(=O)NCCN3CCOCC3)cc12	none (no result: CHOP inh, EBV gp42 block)
CC(C)Oc1ccc(/C=N/NC(=O)C(CSCc2ccccc2)NC(=O)c2ccc([N+](=O)[O-])cc2)cc1 (configuration not stated)	CHOP inh 76
COC(=O)c1[nH]c2cc(OC)ccc2c1NC(=O)CN1CCN(c2cccc(C)c2)C(C)C1 (configuration not stated)	CHOP inh 89
COC(=O)Oc1c(Br)c(=O)oc2ccccc12	CHOP inh 85
CC(=O)Nc1ccc(NC(=O)C(Sc2ccccc2)c2ccccc2)cc1 (configuration not stated)	none (no result: WT yeast gro inh)
CCN(CC)C(=O)C1=C(C)N(Cc2ccc(F)cc2)C(=O)C(CC(=O)NCC2CCCCC2)C1 (configuration not stated)	none (no result: WT yeast gro inh, CHOP inh, EBV gp42 block, GRIN3A LBD mod)
Cc1ccc2nc(-c3ccccc3)c(CN3CCN(c4ccccc4F)CC3)n2c1	WT yeast gro inh 82.6
CCn1c(=NC(=O)CN2C(=O)CCC2=O)sc2c(C)cc(C)cc21	none
O=C(Nc1cccc([N+](=O)[O-])c1)c1ccc2ccccc2c1O	GRIN3A LBD mod 25.6 (no result: WT yeast gro inh)
O=C(Cn1ncc(N2CCCC2)c(Cl)c1=O)c1ccc(Cl)cc1	none
Cc1ccc(C(=O)N2CCN(c3ccccc3Cl)CC2)cc1[N+](=O)[O-]	WT yeast gro inh 76
S=C(NC1CCCCC1)N1CCc2ccccc2C1	GRIN3A LBD mod 11
Cc1ccc(NC(=S)Nc2cc(-c3ccccc3)[nH]n2)cc1Cl	CHOP inh 84, GRIN3A LBD mod 24
Cc1ccc(NC(=O)CCC(=O)N/N=C/c2ccccc2O)cc1	none (no result: WT yeast gro inh, CHOP inh, EBV gp42 block)
COc1cc(Cl)c(C)cc1NC(=O)CN(C)Cc1cccc(OC)c1OC	WT yeast gro inh 59.2
CC/C(C)=N/Nc1cccc([N+](=O)[O-])c1	WT yeast gro inh 67
COc1cccc(-c2nnc(SCc3nc4ccccc4[nH]3)n2N)c1	none
Cc1nc(CNS(=O)(=O)c2ccc3ccccc3c2)cs1	none
